# Assay results from different studies.
# Lines come from different studies, so protocols differ.
# Target: BDNF/NT-3 growth factors receptor (NTRK2, Homo sapiens, UniProt Q16620)
Compound,read-out,action,technique,concentration,measurement,result
C#Cc1n[nH]c2c(-c3cn(C(C)c4ccccn4)c(=O)[nH]c3=O)cc(F)cc12 (centres unmarked),enzyme activity,inhibitor,,1 µM,inhibition,2.8%
Cn1cc(-c2cc(F)cc(N3CCn4c(cc5c4CCCC5)C3=O)c2CO)cc(Nc2ccc(N3CCN(C4COC4)CC3)cn2)c1=O,enzyme activity,inhibitor,,0.1 µM,inhibition,11%
Nc1ncc(-c2nc(N3CCOCC3)nc(N3CCOCC3)n2)c(C(F)F)n1,cell-free assay,,competition with immobilised ligand,10 µM,remaining binding,74%
C#Cc1n[nH]c2c(-c3cn([C@@H](C)c4ccccc4)c(=O)[nH]c3=O)cc(F)cc12,enzyme activity,inhibitor,,0.1 µM,inhibition,6.2%
Cc1nn(C)cc1-c1nc2c(N3CCN(Cc4ccc(Cl)cc4)CC3)c(Cl)cnc2[nH]1,binding,,competition with immobilised ligand,1 µM,remaining binding,44%
N#CC1(c2ccccn2)CCN(Cc2cc(C(=O)O)c(=O)n3ccccc23)CC1,cell-free assay,,competition with immobilised ligand,1 µM,remaining binding,84%
O=c1[nH]c2ccccc2n1C1CCN(Cc2ccc(-c3[nH]c4cc5ncnc5cc4nc3-c3ccccc3)cc2)CC1,cell-free assay,,,0.5 µM,remaining signal,99.4%
COc1cc(Nc2ncc(F)c(Nc3ccc4c(n3)NC(=O)C(C)(C)O4)n2)cc(OC)c1OC,binding,,competition with immobilised ligand,10 µM,inhibition,95%
CC(C)(C)c1cc(C=C(C#N)C#N)cc(Br)c1O,enzyme activity,inhibitor,,0.5 µM,remaining activity,90.9%
Cn1cncc1[C@](O)(COc1ccc(C#N)cc1-c1ccc(OC(F)(F)F)cc1)c1ccc(C#N)cc1,cell-free assay,,competition with immobilised ligand,1 µM,remaining binding,92%
COc1ncccc1-c1cnn2ccc(N3CCN(C(=O)OC(C)C)CC3)nc12,binding,,competition with immobilised ligand,1 µM,remaining binding,40%
